The values that follow come from ChEMBL document CHEMBL4028890, “A Positive Allosteric Modulator of the Serotonin 5-HT2C Receptor for Obesity” (J Med Chem, 2017).

Activity calls are given as the source filed them. The calls are words filed in the database; no cut-off is given here.

For data set [1], the species on record is Rattus norvegicus. Nature of the data set: Toxicity in Wistar rat assessed as induction of malaise at 0.4 M measured 30 mins for 2 days by conditioned taste aversion test. Conditions: in vivo, 0.5 h. The method, boiled down:
(§1)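 Rats water-deprived 24 h, then trained to drink from a graded bottle in 30 min sessions for 4 days. On day 5, 0.1% saccharin replaced water, and 30 min later rats got ip vehicle, compound (2 mg/kg) or LiCl (0.4 M, 7.5 mL/kg). Water intake was recorded over 30 min on the next 2 days, then a water or saccharin choice was measured.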

Data set [2] deals with T1, 5-hydroxytryptamine receptor 2C (Homo sapiens) (UniProt P28335).
T1 sequence (whole entry): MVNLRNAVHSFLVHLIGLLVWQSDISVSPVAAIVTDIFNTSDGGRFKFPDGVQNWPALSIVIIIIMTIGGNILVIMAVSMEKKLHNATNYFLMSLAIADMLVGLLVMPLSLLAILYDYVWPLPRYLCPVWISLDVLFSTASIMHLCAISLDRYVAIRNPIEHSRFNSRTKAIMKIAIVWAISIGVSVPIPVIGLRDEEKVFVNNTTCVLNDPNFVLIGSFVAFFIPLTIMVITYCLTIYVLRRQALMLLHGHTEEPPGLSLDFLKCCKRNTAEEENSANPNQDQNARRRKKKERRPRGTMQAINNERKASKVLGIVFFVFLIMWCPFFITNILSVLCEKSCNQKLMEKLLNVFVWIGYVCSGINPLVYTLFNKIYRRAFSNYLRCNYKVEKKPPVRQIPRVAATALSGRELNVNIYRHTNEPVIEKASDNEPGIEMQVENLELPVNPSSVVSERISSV
Nature of the data set: Positive allosteric modulation of human 5-HT2C receptor expressed in human HeLa-K1 cells assessed as potentiation of 5-HT-induced inositol monophosphate release at 10 uM after 20 mins by HTRF assay relative to control. It counts as functional, cell-based. The method, boiled down:
(§2)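 IP-One HTRF assay in CHO-K1 cells (human 5-HT2A, 5-HT2B) or HeLa-K1 cells (human 5-HT2C), seeded and grown 24 h at 37 °C. Test compound and/or 5-HT added in stimulation buffer, then 20 min at 37 °C before IP1 read-out. Data normalized to 5-HT maximal effect and fitted by nonlinear regression. Triplicates, mean ± SD.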

The subject of data set [3] is Rattus norvegicus. Nature of the data set: In vivo positive allosteric modulation of serotonin-induced feeding suppression in Wistar rat at 2 mg/kg, ip after 4 hrs in presence of 5 mg/kg selective serotonin reuptake inhibitor sertraline. The class given is functional, organism-based. The method, boiled down:
(§3)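 Male Wistar rats, 200−250 g, 10−12 weeks, food-deprived 16 h before refeeding. Test compound given ip in sterile saline. Sertraline, ketanserin (2 mg/kg) or 5-HT2C antagonist (3 mg/kg) was given ip 30 min before the test compound. Food and water intake measured 30, 60, 120 and 240 min after food presentation. Mean ± SEM, at least 8 rats per group.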

The target in data set [4] is T1, 5-hydroxytryptamine receptor 2C (Homo sapiens). The data set is described as follows: Displacement of [3H]-5-HT from human 5-HT2C receptor expressed in human HeLa-K1 cell membranes at 10 uM after 180 mins relative to control. The method, boiled down: (§4)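 Membranes from 5-HT2C-HeLa cells with test compound (10 μM) in 50 mM Tris-HCl pH 7.4. Radioligands: [3H]mesulergine 4 nM, [3H]LSD 2 nM (15 μg protein each), [3H]clozapine 15 nM (20 μg), 60 min at 27 °C. [3H]5-HT 2 nM (60 μg), 180 min at 4 °C. Nonspecific binding with 10 μM mianserin. Filtered and washed, then counted. Triplicates, mean ± SD.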

For data set [5] the target is unchanged. Nature of the data set: (§5) Positive allosteric modulation of human 5-HT2C receptor expressed in human HeLa-K1 cells assessed as potentiation of 5-HT-induced inositol monophosphate release after 20 mins by HTRF assay. It counts as functional, cell-based. The method, boiled down: as §2
The target in data set [6] is T2, 5-hydroxytryptamine receptor 2C (Homo sapiens, UniProt P28335).
T2 sequence (P28335 whole entry): T1 sequence (whole entry)
The description is as §5. It counts as functional, cell-based. The method, boiled down: as §2

In data set [7] the test system is Rattus norvegicus. The data set is described as follows: Toxicity in Wistar rat assessed as induction of malaise at 2 mg/kg, ip measured 30 mins for 2 days by conditioned taste aversion test. The class given is organism-based. Conditions: in vivo. The method, boiled down: as §1
Data set [8] deals with T3, 5-hydroxytryptamine receptor 2B (Homo sapiens, UniProt P41595). The data set is described as follows: Intrinsic agonist activity at human 5-HT2B receptor expressed in CHO-K1 cells assessed as induction of inositol monophosphate release at 10 uM after 20 mins by HTRF assay. It counts as cell-based. The method, boiled down: as §2
For data set [9], the target named is T1, 5-hydroxytryptamine receptor 2C (Homo sapiens). The data set is described as follows: Displacement of [3H]-clozapine from human 5-HT2C receptor expressed in human HeLa-K1 cell membranes at 10 uM after 60 mins relative to control. The gist of the method: as §4
Data set [10] has as its target T4, 5-hydroxytryptamine receptor 2A (Homo sapiens, UniProt P28223). The data set is described as follows: Positive allosteric modulation of human 5-HT2A receptor expressed in CHO-K1 cells assessed as potentiation of 5-HT-induced inositol monophosphate release at 10 uM after 20 mins by HTRF assay. The class given is cell-based. The method, boiled down:
as §2

Data set [11] relates to Rattus norvegicus. Nature of the data set: Toxicity in Wistar rat assessed as induction of hypolocomotion at 2 mg/kg, ip after 30 mins by open field test. The class given is organism-based. Conditions: in vivo, 0.5 h. The gist of the method:
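Rats handled for 7 days before testing. Tested 30 min after ip dosing (2 mg/kg), placed in the centre of the open field. Distance walked was recorded automatically over 10 min. No retesting.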

Data set [12] has as its system Rattus norvegicus. Nature of the data set: Antiobesity activity in restricted food access Wistar rat model assessed as reduction in food intake at 2 mg/kg, ip administered 30 mins prior to food presentation measured after 4 hrs on every day for 7 days. The class given is functional, organism-based. The gist of the method:
(§6)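 Rats had food for 4 h/day. Once the feeding baseline was stable, compound (2 mg/kg ip) or vehicle was given 30 min before food presentation. Food and water intake read at the end of the 4 h period. Repeated on 7 consecutive days, with total intake and body weight tracked. Mean ± SEM, n ≥ 8.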

Data set [13] deals with T1, 5-hydroxytryptamine receptor 2C (Homo sapiens). Nature of the data set: Displacement of [3H]-LSD from human 5-HT2C receptor expressed in human HeLa-K1 cell membranes at 1 uM after 60 mins relative to control.
The subject of data set [14] is Rattus norvegicus. The data set is described as follows: Toxicity in Wistar rat assessed as induction of hypolocomotion at 0.5 to 2 mg/kg, ip after 30 mins by elevated plus maze test. The class given is organism-based. The settings on record: in vivo, 0.5 h. The method, boiled down: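 Maze-naive rats handled for 7 days. Placed in the centre facing an open arm 30 min after ip dosing. Open-arm entries and % time in open arms scored over 5 min. No retesting.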

The nature of data set [15]: Ratio of drug level in brain to plasma in Wistar rat at 10 mg/kg, ip measured up to 6 hrs. Conditions: read-out: BPR. It counts as ADME, organism-based.
Data set [16] relates to Rattus norvegicus. The data set is described as follows: Antiobesity activity in continuous food access Wistar rat model assessed as reduction in food intake at 2 mg/kg, ip administered daily for 7 days. The class given is functional, organism-based. The method, boiled down: (§7)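 Wistar rats made obese on 60% fat diet (5.24 kcal/g) for 8 weeks. Free-feeding rats got a daily ip injection of compound (2 mg/kg) or vehicle for 7 days. Daily chow intake (kcal/kg body weight) and body weight gain (g) recorded. Mean ± SEM, n ≥ 8 per group.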

Data set [17] has as its target T1, 5-hydroxytryptamine receptor 2C (Homo sapiens). Nature of the data set: Positive allosteric modulation of human 5-HT2C receptor expressed in human HeLa-K1 cells assessed as potentiation of 5-HT-induced inositol monophosphate release at 1 uM after 20 mins by HTRF assay relative to control. It counts as functional, cell-based.
For data set [18], the target named is T4, 5-hydroxytryptamine receptor 2A. Nature of the data set: Intrinsic agonist activity at human 5-HT2A receptor expressed in CHO-K1 cells assessed as induction of inositol monophosphate release at 10 uM after 20 mins by HTRF assay. The class given is cell-based. The gist of the method:
as §2

Data set [19] deals with Rattus norvegicus. Nature of the data set: Antiobesity activity in restricted food access Wistar rat model assessed as reduction in body weight at 2 mg/kg, ip administered 30 mins prior to food presentation measured after 4 hrs on every day for 7 days. It counts as functional, organism-based. The gist of the method: as §6
For data set [20], the system named is Rattus norvegicus. Nature of the data set: Antiobesity activity in Wistar rat assessed as reduction in food intake at 2 mg/kg, ip after 4 hrs. It counts as functional, organism-based. The gist of the method: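 Male Wistar rats, 200−250 g, aged 10−12 weeks, food-deprived 16 h before refeeding. Compound given ip in sterile saline; food and water intake measured at 30, 60, 120 and 240 min after food presentation. Where used, antagonist (3 mg/kg, ip) or other pretreatments were injected 30 min before the compound. Mean ± SEM, at least eight rats per group.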

For data set [21], the system named is Rattus norvegicus. The data set is described as follows: Antiobesity activity in Wistar rat assessed as reduction in food intake at 10 mg/kg, ip after 4 hrs relative to control. It counts as functional. Further details: scale not given: the % may be the effect or the level left. The gist of the method: as §3
Data set [22] relates to Rattus norvegicus. Nature of the data set: Antiobesity activity in continuous food access Wistar rat model assessed as reduction in body weight at 2 mg/kg, ip administered daily for 7 days. The class given is functional, organism-based. The gist of the method: as §7
Data set [23] addresses T1, 5-hydroxytryptamine receptor 2C (Homo sapiens). Nature of the data set: Displacement of [3H]-mesulergine from human 5-HT2C receptor expressed in human HeLa-K1 cell membranes at 10 uM after 60 mins relative to control. The method, boiled down: as §4
Data set [24] concerns Rattus norvegicus. The data set is described as follows: Antiobesity activity in Wistar rat assessed as reduction in food intake at 1 mg/kg, ip after 4 hrs in presence of 5-HT2C antagonist SB-242084. The class given is functional, organism-based. The gist of the method:
as §3

Data set [25] concerns the target T1, 5-hydroxytryptamine receptor 2C (Homo sapiens). The data set is described as follows: Displacement of [3H]-LSD from human 5-HT2C receptor expressed in human HeLa-K1 cell membranes at 10 uM after 60 mins relative to control. The method, boiled down:
as §4

For data set [26] the target is unchanged. Nature of the data set: Intrinsic agonist activity at human 5-HT2C receptor expressed in human HeLa-K1 cells assessed as induction of inositol monophosphate release after 20 mins by HTRF assay. The class given is functional, cell-based. The gist of the method:
as §2

In data set [27] the target is T3, 5-hydroxytryptamine receptor 2B. The data set is described as follows: Positive allosteric modulation of human 5-HT2B receptor expressed in CHO-K1 cells assessed as potentiation of 5-HT-induced inositol monophosphate release at 10 uM after 20 mins by HTRF assay. The class given is cell-based. The method, boiled down:
as §2

The test system of data set [28] is Rattus norvegicus. The data set is described as follows: Antiobesity activity in Wistar rat assessed as reduction in food intake at 2 mg/kg, ip after 4 hrs in presence of 5-HT2A antagonist ketanserin. It counts as functional, organism-based. The method, boiled down: as §3
For data set [29], the system named is Rattus norvegicus. Nature of the data set: In vivo positive allosteric modulation of serotonin-induced feeding suppression in Wistar rat at 0.5 mg/kg, ip after 4 hrs in presence of 2 mg/kg selective serotonin reuptake inhibitor sertraline. The class given is functional, organism-based. The gist of the method:
as §3

T4 sequence (P28223 whole entry): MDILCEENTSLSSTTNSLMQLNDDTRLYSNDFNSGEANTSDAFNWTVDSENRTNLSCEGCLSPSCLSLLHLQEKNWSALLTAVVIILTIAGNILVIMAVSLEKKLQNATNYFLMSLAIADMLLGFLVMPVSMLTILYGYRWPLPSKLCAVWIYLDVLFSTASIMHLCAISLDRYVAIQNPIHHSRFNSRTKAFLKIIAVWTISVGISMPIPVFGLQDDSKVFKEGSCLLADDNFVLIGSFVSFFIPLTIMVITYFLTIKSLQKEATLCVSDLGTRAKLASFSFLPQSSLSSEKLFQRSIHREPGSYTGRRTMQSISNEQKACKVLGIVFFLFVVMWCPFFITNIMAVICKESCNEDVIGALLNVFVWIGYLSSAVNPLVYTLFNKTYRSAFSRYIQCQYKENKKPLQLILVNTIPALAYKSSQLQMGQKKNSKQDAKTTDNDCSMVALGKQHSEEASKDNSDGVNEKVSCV
T3 sequence (P41595 whole entry): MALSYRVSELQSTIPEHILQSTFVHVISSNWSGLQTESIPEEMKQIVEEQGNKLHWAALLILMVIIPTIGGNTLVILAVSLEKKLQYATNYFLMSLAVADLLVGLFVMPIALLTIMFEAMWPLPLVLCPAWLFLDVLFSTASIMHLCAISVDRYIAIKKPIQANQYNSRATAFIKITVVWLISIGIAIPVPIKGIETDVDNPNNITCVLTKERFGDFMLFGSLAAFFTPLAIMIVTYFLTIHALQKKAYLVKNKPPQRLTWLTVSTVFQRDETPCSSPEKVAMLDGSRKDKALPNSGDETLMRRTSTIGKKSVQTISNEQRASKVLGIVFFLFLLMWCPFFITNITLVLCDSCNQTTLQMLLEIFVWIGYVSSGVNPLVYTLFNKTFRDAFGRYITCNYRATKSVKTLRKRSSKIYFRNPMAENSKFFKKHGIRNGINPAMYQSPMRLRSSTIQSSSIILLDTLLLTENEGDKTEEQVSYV

In the case of `[Cl-].[Li+]` [CHLOROLITHIUM], in data set [1], the Activity entry was “Toxic”.

As for `c1ccc(Cn2cc(CNc3cccnc3)c3ccccc32)cc1`, the Activity in data set [2] is 35%; in data set [5], “Dose-dependent effect”; in data set [7] it was “Non-Toxic”; in [8] it was “Not Active”; in [10], “Not Active”; in data set [11], “Toxic”. Also, the Activity result in data set [14] was “Toxic”; in data set [17] it was 28%; in data set [18] it was “Not Active”; in data set [21] it was 50%; in data set [27], “Not Active”. Besides, the outcome in data set [3], in data set [12], in data set [16], in [19], in data set [20] and in [22] was Active. Besides, the result in [24], in [28] and in [29] was Active. Besides, the inhibition in data set [4] was found to be 37%; in data set [9] it was 36%; in [13] it was 21%; in data set [23], 26%; in data set [25], 67%. Also, in data set [6], the EC50 was found to be 16 nM. Further, the Kp at 6 h in data set [15] stood at 3.8. In addition, the outcome in data set [26] was inactive.
